Results from ChEMBL document CHEMBL5120858, “Structure-activity relationship and antitumor activity of 1,4-pyrazine-containing inhibitors of histone acetyltransferases P300/CBP” (Eur J Med Chem, 2022).
Calls of active or inactive are those of the source. The rule behind the calls is not given here.

Assays:
[1] = target: T1, Histone acetyltransferase p300 (Homo sapiens, UniProt Q09472); test: Inhibition of human p300 HAT domain (1195 to 1673 residues) using histone H3 peptide and acetyl-coA as substrates preincubated for 10 mins followed by substrate addition and measured after 30 mins by beckman scintillation counting analysis
T1 sequence (Q09472 whole entry, the tested form may be a part): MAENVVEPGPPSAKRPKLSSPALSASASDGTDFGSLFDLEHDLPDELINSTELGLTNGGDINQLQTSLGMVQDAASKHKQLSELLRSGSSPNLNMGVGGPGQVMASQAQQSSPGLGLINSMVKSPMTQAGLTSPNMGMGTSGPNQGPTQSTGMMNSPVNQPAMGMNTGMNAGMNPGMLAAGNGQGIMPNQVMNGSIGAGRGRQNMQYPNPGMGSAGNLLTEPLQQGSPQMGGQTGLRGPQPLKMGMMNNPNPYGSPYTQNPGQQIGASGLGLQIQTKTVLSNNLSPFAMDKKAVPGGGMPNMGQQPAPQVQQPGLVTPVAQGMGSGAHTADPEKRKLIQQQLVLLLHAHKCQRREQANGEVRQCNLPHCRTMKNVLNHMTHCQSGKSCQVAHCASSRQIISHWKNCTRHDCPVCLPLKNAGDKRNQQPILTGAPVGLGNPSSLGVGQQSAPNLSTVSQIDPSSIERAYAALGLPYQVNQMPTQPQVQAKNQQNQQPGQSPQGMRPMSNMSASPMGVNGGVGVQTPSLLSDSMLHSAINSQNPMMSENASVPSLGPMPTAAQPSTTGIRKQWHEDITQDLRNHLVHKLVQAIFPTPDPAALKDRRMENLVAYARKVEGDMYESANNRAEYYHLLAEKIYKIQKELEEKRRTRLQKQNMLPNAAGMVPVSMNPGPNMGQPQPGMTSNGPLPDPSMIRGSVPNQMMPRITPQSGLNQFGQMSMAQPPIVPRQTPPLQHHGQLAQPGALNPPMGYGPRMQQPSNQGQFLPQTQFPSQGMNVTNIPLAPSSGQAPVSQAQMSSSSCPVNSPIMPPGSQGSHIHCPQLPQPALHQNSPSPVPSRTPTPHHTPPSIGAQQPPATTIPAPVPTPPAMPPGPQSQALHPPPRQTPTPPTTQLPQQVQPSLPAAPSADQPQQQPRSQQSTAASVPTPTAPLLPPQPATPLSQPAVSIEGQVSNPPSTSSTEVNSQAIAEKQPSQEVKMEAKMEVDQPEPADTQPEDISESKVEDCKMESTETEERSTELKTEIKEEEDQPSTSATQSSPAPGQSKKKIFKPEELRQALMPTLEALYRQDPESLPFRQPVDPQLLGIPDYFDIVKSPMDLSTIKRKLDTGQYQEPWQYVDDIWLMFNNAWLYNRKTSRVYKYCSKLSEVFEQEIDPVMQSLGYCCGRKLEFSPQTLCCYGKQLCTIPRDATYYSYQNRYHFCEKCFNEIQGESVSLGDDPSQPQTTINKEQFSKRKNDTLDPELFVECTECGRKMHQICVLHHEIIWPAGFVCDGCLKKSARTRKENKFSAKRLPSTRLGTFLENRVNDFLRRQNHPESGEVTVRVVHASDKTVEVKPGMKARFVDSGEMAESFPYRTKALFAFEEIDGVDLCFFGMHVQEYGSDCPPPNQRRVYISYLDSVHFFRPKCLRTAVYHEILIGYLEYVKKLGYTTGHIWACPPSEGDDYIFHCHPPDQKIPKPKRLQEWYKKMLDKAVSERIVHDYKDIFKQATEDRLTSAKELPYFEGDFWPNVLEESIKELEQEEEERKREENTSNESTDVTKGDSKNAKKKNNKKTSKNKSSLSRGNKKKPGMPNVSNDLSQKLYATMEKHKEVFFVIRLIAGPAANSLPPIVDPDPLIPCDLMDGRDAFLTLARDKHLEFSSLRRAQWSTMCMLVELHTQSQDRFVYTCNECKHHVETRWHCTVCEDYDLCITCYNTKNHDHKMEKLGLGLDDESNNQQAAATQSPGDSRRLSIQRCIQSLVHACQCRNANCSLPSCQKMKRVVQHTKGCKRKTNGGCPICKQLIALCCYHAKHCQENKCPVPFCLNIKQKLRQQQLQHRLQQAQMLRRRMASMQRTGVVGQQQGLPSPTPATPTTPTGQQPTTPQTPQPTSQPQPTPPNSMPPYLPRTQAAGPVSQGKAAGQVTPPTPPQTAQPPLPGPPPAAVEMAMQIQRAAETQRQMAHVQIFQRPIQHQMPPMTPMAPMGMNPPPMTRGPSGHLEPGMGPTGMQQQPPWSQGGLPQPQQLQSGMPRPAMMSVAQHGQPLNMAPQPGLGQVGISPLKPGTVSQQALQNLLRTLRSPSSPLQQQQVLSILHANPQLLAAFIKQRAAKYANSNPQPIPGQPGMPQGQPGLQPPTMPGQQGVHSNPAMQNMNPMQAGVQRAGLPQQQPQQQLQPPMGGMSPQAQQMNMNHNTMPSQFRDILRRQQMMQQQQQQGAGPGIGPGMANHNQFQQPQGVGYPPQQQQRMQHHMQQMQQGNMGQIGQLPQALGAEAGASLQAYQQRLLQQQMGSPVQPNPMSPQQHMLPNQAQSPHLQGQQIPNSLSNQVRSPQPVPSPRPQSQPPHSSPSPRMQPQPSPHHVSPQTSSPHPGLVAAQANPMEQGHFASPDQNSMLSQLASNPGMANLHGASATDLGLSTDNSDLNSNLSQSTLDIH
Summary of the method: (§1)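 Radiometric HAT assay. Enzyme at 10 nM was preincubated with graded compound for 10 min at 25 °C in 50 mM phosphate pH 7.0 with 0.01% Brij-35. Reaction started with H3 (1-21) peptide (20 μM) plus Ac-CoA (1 μM ³H-Ac-CoA + 19 μM unlabelled) and run 30 min at 25 °C. Stopped with formic acid, spotted on P81 paper, washed with NaHCO₃ and scintillation counted. IC₅₀ from sigmoidal fit, mean of ≥3 experiments.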

[2] = target: T1, Histone acetyltransferase p300; test: Inhibition of human p300 HAT domain (1195 to 1673 residues) at 10 uM using histone H3 peptide and acetyl-coA as substrates preincubated for 10 mins followed by substrate addition and measured after 30 mins by beckman scintillation counting analysis relative to control; conditions: time 40.0 min
Summary of the method: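 Single-concentration screen at 10 μM in the radiometric p300 HAT domain assay: enzyme 10 nM, pH 7.0 phosphate/Brij-35, 10 min preincubation, then H3(1-21) peptide 20 μM plus ³H/unlabelled Ac-CoA (20 μM total), 30 min at 25 °C. Filter-bound ³H-acetylated peptide was counted, and the value is given as % inhibition.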

MDA-MB-231 [3] = test: Antiproliferative activity against human MDA-MB-231 cells assessed as reduction in cell growth incubated for 3 to 5 days by CellTiter-Glo luminescent cell viability assay; assay type: functional, cell-based
PC-3 [4] = test: Antiproliferative activity against human PC-3 cells assessed as reduction in cell growth incubated for 3 to 5 days by CellTiter-Glo luminescent cell viability assay; assay type: functional, cell-based
LNCaP [5] = test: Antiproliferative activity against human LNCaP cells assessed as reduction in cell growth incubated for 3 to 5 days by CellTiter-Glo luminescent cell viability assay; assay type: functional, cell-based
MOLM-13 [6] = test: Antiproliferative activity against human MOLM-13 cells assessed as reduction in cell growth incubated for 3 to 5 days by CellTiter-Glo luminescent cell viability assay; assay type: functional, cell-based
RPMI-8226 [7] = test: Antiproliferative activity against human RPMI-8226 cells assessed as reduction in cell growth incubated for 3 to 5 days by CellTiter-Glo luminescent cell viability assay; assay type: functional, cell-based
Kasumi 1 [8] = test: Inhibition of histone H3 acetylation at lysine 9 residue in human Kasumi 1 cells incubated for 12 hrs by Western blot analysis; assay type: functional, cell-based; conditions: dose 5-10 µM, DDE = dose-dependent effect
Summary of the method: (§2)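 Kasumi-1 cells (10⁶ per well) exposed to a range of compound concentrations for 12 h. Total histones extracted and 2 μg protein resolved by SDS-PAGE, then transferred to PVDF. Blots probed with antibodies to H3K9Ac, H3K18Ac, H3K27Ac and total H3, with anti-rabbit IgG secondary.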

Kasumi 1 [9] = test: Inhibition of histone H3 acetylation at lysine 27 residue in human Kasumi 1 cells incubated for 12 hrs by Western blot analysis; assay type: functional, cell-based; conditions: dose 5-10 µM, DDE = dose-dependent effect; summary of the method: as §2
[10] = target: T1, Histone acetyltransferase p300; test: Inhibition of biotinylated histone H4 peptide binding to His-tagged human p300 HAT domain (1195 to 1673 residues) assessed as reduction in alpha signal incubated for 1 hr by amplified luminescent proximity homogeneous assay
Summary of the method: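 AlphaScreen binding assay in PBS with 0.5% BSA: His6-tagged p300 HAT (125 nM) on nickel chelate acceptor beads and biotinylated H4 peptide (30 nM) on streptavidin donor beads, with a dilution series of compound. After 1 h, signal was read with excitation at 680 nm and emission at 570 nm, and IC50 came from a sigmoidal dose-response fit.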

CREB-binding protein = CREB-binding protein (Homo sapiens, UniProt Q92793); test: Inhibition of human CBP-HAT domain using histone H3 peptide and acetyl-coA as substrates preincubated for 10 mins followed by substrate addition and measured after 30 mins by beckman scintillation counting analysis; summary of the method: as §1
[11] = target: Histone acetyltransferase KAT2B (Homo sapiens, UniProt Q92831); test: Inhibition of human PCAF using histone H3 peptide and acetyl-coA as substrates preincubated for 10 mins followed by substrate addition and measured after 30 mins by beckman scintillation counting analysis; summary of the method: as §1
Sequence of Histone acetyltransferase KAT2B (Q92831 whole entry): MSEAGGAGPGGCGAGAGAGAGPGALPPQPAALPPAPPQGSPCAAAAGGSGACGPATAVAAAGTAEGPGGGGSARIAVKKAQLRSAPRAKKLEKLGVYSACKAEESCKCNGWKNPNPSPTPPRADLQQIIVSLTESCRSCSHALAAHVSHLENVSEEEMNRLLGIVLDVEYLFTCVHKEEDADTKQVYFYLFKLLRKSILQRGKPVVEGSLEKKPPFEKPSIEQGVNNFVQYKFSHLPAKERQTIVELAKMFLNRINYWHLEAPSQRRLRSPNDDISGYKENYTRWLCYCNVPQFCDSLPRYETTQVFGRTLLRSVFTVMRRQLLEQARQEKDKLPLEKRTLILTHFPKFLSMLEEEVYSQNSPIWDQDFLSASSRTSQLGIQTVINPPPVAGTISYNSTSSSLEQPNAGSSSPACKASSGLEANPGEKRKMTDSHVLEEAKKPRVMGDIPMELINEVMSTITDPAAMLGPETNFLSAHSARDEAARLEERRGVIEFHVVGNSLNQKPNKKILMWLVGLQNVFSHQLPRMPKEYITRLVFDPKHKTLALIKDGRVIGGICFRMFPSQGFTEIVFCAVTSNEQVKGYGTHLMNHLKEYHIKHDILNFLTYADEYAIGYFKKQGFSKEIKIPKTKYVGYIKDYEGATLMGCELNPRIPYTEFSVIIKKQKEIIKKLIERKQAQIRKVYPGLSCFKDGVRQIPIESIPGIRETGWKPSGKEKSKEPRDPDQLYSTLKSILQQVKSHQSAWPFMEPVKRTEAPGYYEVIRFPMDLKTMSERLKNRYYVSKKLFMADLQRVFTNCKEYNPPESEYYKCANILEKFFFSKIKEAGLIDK

[12] = target: Histone acetyltransferase KAT6A (Homo sapiens, UniProt Q92794); test: Inhibition of human Myst3 using histone H3 peptide and acetyl-coA as substrates preincubated for 10 mins followed by substrate addition and measured after 30 mins by beckman scintillation counting analysis; summary of the method: as §1
Kasumi 1 [13] = test: Inhibition of histone H3 acetylation at lysine 9 residue in human Kasumi 1 cells at 5 to 10 uM incubated for 12 hrs by Western blot analysis; assay type: functional, cell-based; conditions: dose 5-10 µM
Summary of the method: (§3)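 Kasumi-1 leukemia cells (10⁶ per well) were treated 12 h with a range of compound concentrations. Total histones were extracted, and 2 μg was resolved by SDS-PAGE and transferred to PVDF. Blots were probed for H3K9ac, H3K18ac, H3K27ac and total H3, with anti-rabbit IgG secondary.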

Kasumi 1 [14] = test: Inhibition of histone H3 acetylation at lysine 27 residue in human Kasumi 1 cells at 5 to 10 uM incubated for 12 hrs by Western blot analysis; assay type: functional, cell-based; conditions: dose 5-10 µM; summary of the method: as §3
Kasumi 1 [15] = test: Inhibition of histone H3 acetylation at lysine 18 residue in human Kasumi 1 cells incubated for 12 hrs by Western blot analysis; assay type: functional, cell-based; conditions: dose 5-10 µM, DDE = dose-dependent effect; summary of the method: as §3
MCF7 = test: Antiproliferative activity against human MCF7 cells assessed as reduction in cell growth incubated for 5 days by XTT assay; assay type: functional, cell-based; conditions: MCF7, 120 h
Summary of the method: (§4)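 Solid tumour cells were seeded at 10⁵ per well in DMEM with 10% FBS and penicillin/streptomycin and allowed to attach overnight. They were then exposed to increasing compound concentrations for 5 days. Viability was read by XTT, and EC50 came from dose-response curves.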

PANC-1 = test: Antiproliferative activity against human PANC-1 cells assessed as reduction in cell growth incubated for 5 days by XTT assay; assay type: functional, cell-based; conditions: PANC-1, 120 h; summary of the method: as §4
[16] = Antiproliferative activity against human MDA-Panc-28 cells assessed as reduction in cell growth incubated for 5 days by XTT assay; assay type: functional, cell-based; conditions: MDA-Panc-28, 120 h; summary of the method: as §4
MOLM-13 [17] = test: Antiproliferative activity against human MOLM-13 cells assessed as reduction in cell growth incubated for 5 days by XTT assay; assay type: functional, cell-based; conditions: MOLM-13, 120 h
Summary of the method: (§5)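 Blood cancer cells were plated at 10⁶ per well in RPMI-1640 with 20% FBS and penicillin/streptomycin and grown with increasing compound concentrations at 37 °C, 5% CO₂. Viability was measured by XTT, and EC50 was calculated from dose-response curves.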

MV4-11 = test: Antiproliferative activity against human MV4-11 cells assessed as reduction in cell growth incubated for 5 days by XTT assay; assay type: functional, cell-based; conditions: MV4-11, 120 h; summary of the method: as §5
RPMI-8226 [18] = test: Antiproliferative activity against human RPMI-8226 cells assessed as reduction in cell growth incubated for 5 days by XTT assay; assay type: functional, cell-based; conditions: RPMI-8226, 120 h; summary of the method: as §5
MDA-MB-231 [19] = test: Antiproliferative activity against human MDA-MB-231 cells assessed as reduction in cell growth incubated for 5 days by XTT assay; assay type: functional, cell-based; conditions: MDA-MB-231, 120 h
LNCaP [20] = test: Antiproliferative activity against human LNCaP cells assessed as reduction in cell growth incubated for 5 days by XTT assay; assay type: functional, cell-based; conditions: 120 h; summary of the method: as §4
PC-3 [21] = test: Antiproliferative activity against human PC-3 cells assessed as reduction in cell growth incubated for 5 days by XTT assay; assay type: functional, cell-based; conditions: PC-3, 120 h

SMILES	IC50 [1]	inhibition [2]	further results
CN(C)CCCOc1cnc(-c2ccc(Br)cc2)c(-c2ccc(Br)cc2)n1	> 10 µM	4.8%	
CNC(=O)Nc1ccc2c(c1)CC[C@@]21OC(=O)N(CC(=O)N(Cc2ccc(F)cc2)[C@@H](C)C(F)(F)F)C1=O (single isomer, unassigned) [A-485]			EC50 (MDA-MB-231 [3]): > 10 µM; EC50 (PC-3 [4]): 2.1 µM; EC50 (LNCaP [5]): 0.26 µM; EC50 (MOLM-13 [6]): 0.35 µM; EC50 (RPMI-8226 [7]): 0.16 µM
Brc1ccc(-c2ncc(OCC3CCNC3)nc2-c2ccc(Br)cc2)cc1 (stereo unspecified)	> 10 µM		
Brc1cccc(-c2ncc(OCC3CCNCC3)nc2-c2cccc(Br)c2)c1	9.9 µM		
N#Cc1ccc(-c2ncc(OCC3CCNCC3)nc2-c2ccc(Br)cc2)cc1	> 10 µM	0%	
c1ccc(-c2cc(OCC3CCNCC3)cnc2-c2ccccc2)cc1	46.3 µM		
NCCOc1cnc(-c2ccc(Br)cc2)c(-c2ccc(Br)cc2)n1	> 10 µM	5.4%	
CN(C)Cc1ccc(-c2ncc(OCC3CCNCC3)nc2-c2ccc(CN(C)C)cc2)cc1	> 10 µM		
NCc1ccc(-c2ncc(OCC3CCNCC3)nc2-c2ccc(CN)cc2)cc1	2.8 µM		inhibition (Kasumi 1 [8]): Dde; inhibition (Kasumi 1 [9]): Dde
COc1ccc(-c2ncc(OCC3CCNCC3)nc2-c2ccc(OC)cc2)cc1	> 10 µM	38%	
c1ccc(-c2ccc(-c3ncc(OCC4CCNCC4)nc3-c3ccc(-c4ccccn4)cc3)cc2)nc1	> 10 µM	37%	
FC(F)(F)c1ccc(-c2ncc(OCC3CCNCC3)nc2-c2ccc(C(F)(F)F)cc2)cc1	> 10 µM	34%	
O=C(O)c1cnc(-c2ccc(Br)cc2)c(-c2ccc(Br)cc2)n1	> 10 µM	30%	
CC(=O)NCCOc1cnc(-c2ccc(Br)cc2)c(-c2ccc(Br)cc2)n1	> 10 µM	0%	
Fc1cc(-c2ncc(OCC3CCNCC3)nc2-c2ccc(Br)c(F)c2)ccc1Br	11.8 µM		
Cc1ccc(-c2ncc(OCC3CCNCC3)cc2-c2ccc(CO)cc2)cc1	62.6 µM		

SMILES	IC50 [1]	inhibition [2]	further results
Ic1ccc(-c2ncc(OCC3CCNCC3)nc2-c2ccc(I)cc2)cc1	7.8 µM		
CNCCCCOc1cnc(-c2ccc(Br)cc2)c(-c2ccc(Br)cc2)n1	> 10 µM		
Nc1ccc(-c2ccc(-c3ncc(OCC4CCNCC4)nc3-c3ccc(-c4ccc(N)cc4)cc3)cc2)cc1	2.3 µM		
c1cc(-c2ccc(-c3ncc(OCC4CCNCC4)nc3-c3ccc(-c4ccoc4)cc3)cc2)co1	1.4 µM		IC50 [10]: 7.2 µM; IC50 (CREB-binding protein): 2.2 µM; IC50 [11]: > 100 µM; IC50 [12]: > 100 µM; inhibition (Kasumi 1 [13]): Active; inhibition (Kasumi 1 [14]): Active; inhibition (Kasumi 1 [15]): Dde; EC50 (MCF7): 5.3 µM; EC50 (PANC-1): 1.2 µM; EC50 [16]: 4.3 µM; EC50 (MOLM-13 [17]): 3.6 µM; EC50 (MV4-11): 8.7 µM; EC50 (RPMI-8226 [18]): 6.4 µM
OCc1ccc(-c2ncc(OCC3CCNCC3)nc2-c2ccc(CO)cc2)cc1	10 µM	48.2%	
CNCCOc1cnc(-c2ccc(Br)cc2)c(-c2ccc(Br)cc2)n1	> 10 µM	19.6%	
c1cc(-c2ccc(-c3ncc(OCC4CCNCC4)nc3-c3ccc(-c4ccncc4)cc3)cc2)ccn1	> 10 µM	39%	
Brc1ccc(-c2ncc(OCC3CCNCC3)nc2-c2ccc(Br)c(Br)c2)cc1Br		50%	
NCCCOc1cnc(-c2ccc(Br)cc2)c(-c2ccc(Br)cc2)n1	> 10 µM		EC50 (MCF7): > 20 µM; EC50 (MDA-MB-231 [19]): > 20 µM; EC50 (LNCaP [20]): > 20 µM; EC50 (PC-3 [21]): > 20 µM; EC50 (PANC-1): > 20 µM; EC50 [16]: > 20 µM; EC50 (MOLM-13 [17]): > 20 µM; EC50 (MV4-11): > 20 µM; EC50 (RPMI-8226 [18]): > 20 µM
N#Cc1ccc(-c2nc(OCC3CCNCC3)cnc2-c2ccc(Br)cc2)cc1	> 10 µM	21%	
NCCCCOc1cnc(-c2ccc(Br)cc2)c(-c2ccc(Br)cc2)n1	> 10 µM		
N#Cc1ccc(-c2ncc(OCC3CCNCC3)nc2-c2ccc(C#N)cc2)cc1	> 10 µM	0%	
Brc1ccc(-c2ncc(OCC3CCNCC3)nc2-c2ccc(Br)cc2)cc1	5.7 µM	72.5%	IC50 [10]: 27 µM
CCc1ccc(-c2ncc(OCC3CCNCC3)nc2-c2ccc(CC)cc2)cc1	10 µM	55%	
CC(C)(C)c1ccc(-c2ncc(OCC3CCNCC3)nc2-c2ccc(C(C)(C)C)cc2)cc1	17.6 µM		
Clc1ccc(-c2ncc(OCC3CCNCC3)nc2-c2ccc(Cl)cc2)cc1	> 10 µM		
